{"source": "paper PMC2947195", "about": "(Biochemical Journal, 2010)", "type_in_all_cases": "cell-based", "key": {"[1]": {"molecular_target": "T1, S313C hRFC (Ser^313 replaced with cysteine) (Homo sapiens, UniProt P41440, S313C)", "T1 sequence (P41440 1-591 S313C)": "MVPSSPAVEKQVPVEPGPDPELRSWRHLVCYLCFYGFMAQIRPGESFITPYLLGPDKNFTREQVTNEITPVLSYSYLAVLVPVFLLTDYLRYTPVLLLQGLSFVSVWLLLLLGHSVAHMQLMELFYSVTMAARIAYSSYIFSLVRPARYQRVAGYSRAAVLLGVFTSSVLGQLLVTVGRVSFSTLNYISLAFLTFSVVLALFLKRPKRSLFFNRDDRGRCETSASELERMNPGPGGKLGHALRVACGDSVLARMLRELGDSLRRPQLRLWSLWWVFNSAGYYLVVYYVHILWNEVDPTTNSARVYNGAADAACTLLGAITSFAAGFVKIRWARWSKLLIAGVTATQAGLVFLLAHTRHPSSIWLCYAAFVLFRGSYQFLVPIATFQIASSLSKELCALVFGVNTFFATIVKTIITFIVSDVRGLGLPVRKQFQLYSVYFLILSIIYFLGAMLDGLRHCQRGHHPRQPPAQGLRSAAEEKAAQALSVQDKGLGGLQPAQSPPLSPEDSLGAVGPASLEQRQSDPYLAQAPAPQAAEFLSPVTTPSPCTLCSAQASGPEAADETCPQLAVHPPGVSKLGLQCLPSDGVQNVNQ", "assay": "[3H]MTX uptake in transiently transfected R5 HeLa cells", "summary_of_the_method": "(§1)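 Human R5 HeLa cells (transport-defective) were transiently transfected with Lipofectamine Plus, split at 24 h and assayed 24 h later. Uptake of 0.5 μM [3H]MTX ran for 2 min at 37 °C in HSM buffer (20 mM Hepes, 235 mM sucrose, pH 7.14 with MgO). Uptake was stopped with ice-cold PBS and cells solubilized in 0.5 M NaOH. Values in pmol/mg protein were normalized to HA-blot hRFC levels. Three experiments, means±S.E.M.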"}, "S313A hRFC": {"molecular_target": "T2, S313A hRFC (Homo sapiens, UniProt P41440, S313A)", "T2 sequence (P41440 1-591 S313A)": "T1 sequence (P41440 1-591 S313C) with C313A", "assay": "[3H]MTX transport kinetics", "summary_of_the_method": "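Human hRFC-null K500E (K562 subline) cells were electroporated (155 V, 1000 μF) with wt or Ser313-mutant hRFC. Stable clones were selected in soft agar with G418 (1 mg/ml). [3H]MTX uptake was measured over 180 s in HBSS at 37 °C in a shaking water bath and expressed as pmol/mg protein (Lowry). Kt and Vmax came from Lineweaver–Burk plots, with Vmax normalized to densitometric Western blot hRFC levels. Three experiments, means±S.E.M.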"}, "[2]": {"molecular_target": "T3, S313F hRFC (Ser^313 replaced with phenylalanine) (Homo sapiens, UniProt P41440, S313F)", "T3 sequence (P41440 1-591 S313F)": "T1 sequence (P41440 1-591 S313C) with C313F", "assay": "[3H]MTX uptake in transiently transfected R5 HeLa cells", "summary_of_the_method": "as §1"}}, "note": "Substitutions are numbered along the chain they refer to.", "data": [{"smiles": "CN(Cc1cnc2nc(N)nc(N)c2n1)c1ccc(C(=O)N[C@@H](CCC(=O)O)C(=O)O)cc1", "note": "[MTX, methotrexate]", "values": [{"measurement": "MTX transport", "setting": "[1]", "value": "abolished"}, {"measurement": "Vmax (normalized)/Kt", "setting": "S313A hRFC", "value": 0.18}, {"measurement": "Kt", "setting": "S313A hRFC; K500E stable transfectant, mean±S.E.M., n=3", "value": "2.26 ± 0.44", "unit": "µM"}, {"measurement": "Normalized Vmax", "setting": "S313A hRFC; Vmax normalized to relative hRFC level on Western blots", "value": "0.41±0.03"}, {"measurement": "MTX transport", "setting": "[2]", "value": "abolished"}]}]}
